Results reported in ChEMBL document CHEMBL1145596 (Bioorg Med Chem Lett, 2008).
In brackets after ≈: the same amount, converted by molar mass.

Key:
[1] = biological target: T1, ATP-dependent translocase ABCB1 (Homo sapiens, UniProt P08183); experiment: Reversal of P-glycoprotein-mediated multidrug resistance in human MDR1 gene transfected mouse L5178Y cells assessed as fluorescence activity ratio at 0.4 ug/ml by flow cytometry; type: cell-based
Outline: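 L5178 MDR1-transfected cells and parental cells grown in McCoy's 5A with 10% heat-inactivated horse serum, L-glutamine and antibiotics. Compound in DMSO added to cell aliquots for 10 min at room temperature. Rhodamine 123 then added (final 5.2 μM) for 20 min at 37 °C. Cells washed twice, resuspended in PBS pH 7.4, read by flow cytometry. FAR = (treated/untreated MDR) ÷ (treated/untreated parental).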

[2] = Lipophilicity, log P of the compound; type: physicochemical; settings: octanol/water
Outline: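 LogP computed for the unprotonated molecule with a commercial software package. Not measured experimentally.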

[3] = biological target: T1, ATP-dependent translocase ABCB1; experiment: Reversal of P-glycoprotein-mediated multidrug resistance in human MDR1 gene transfected human Colo 320 cells assessed as fluorescence activity ratio at 0.4 ug/ml by flow cytometry; type: cell-based
Outline: (§1)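 Colo320/MDR1 cells run as for the L5178 rhodamine 123 assay: compound preincubation 10 min at room temperature, then rhodamine 123 (final 5.2 μM) for 20 min at 37 °C. Monolayers detached with 0.25% trypsin for 2–3 min before flow cytometry. FAR taken as the treated/untreated fluorescence ratio in MDR cells over that in parental cells.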

[4] = biological target: T1, ATP-dependent translocase ABCB1; experiment: Reversal of P-glycoprotein-mediated multidrug resistance in human MDR1 gene transfected mouse L5178Y cells assessed as fluorescence activity ratio at 4 ug/ml by flow cytometry; type: cell-based
[5] = biological target: T1, ATP-dependent translocase ABCB1; experiment: Reversal of P-glycoprotein-mediated multidrug resistance in human MDR1 gene transfected mouse L5178Y cells assessed as fluorescence activity ratio at 40 ug/ml by flow cytometry; type: cell-based
[6] = biological target: T1, ATP-dependent translocase ABCB1; experiment: Reversal of P-glycoprotein-mediated multidrug resistance in human MDR1 gene transfected human Colo 320 cells assessed as fluorescence activity ratio at 4 ug/ml by flow cytometry; type: cell-based; outline: as §1
L5178Y [7] = experiment: Cytocidal activity against human MDR1 gene transfected mouse L5178Y cells after 48 hrs by MTT method; type: functional; settings: read-out: ID50 (the source's name)
Outline: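 Cells incubated with a range of compound concentrations for 48 h at 37 °C. Viability read by MTT. ID50 derived from the curves. Values are means of duplicate experiments.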

[8] = Dissociation constant, pKa of the compound; type: physicochemical
L5178Y [9] = experiment: Toxicity in human MDR1 gene transfected mouse L5178Y cells at 40 ug/ml; type: cell-based

T1 sequence (P08183 whole entry): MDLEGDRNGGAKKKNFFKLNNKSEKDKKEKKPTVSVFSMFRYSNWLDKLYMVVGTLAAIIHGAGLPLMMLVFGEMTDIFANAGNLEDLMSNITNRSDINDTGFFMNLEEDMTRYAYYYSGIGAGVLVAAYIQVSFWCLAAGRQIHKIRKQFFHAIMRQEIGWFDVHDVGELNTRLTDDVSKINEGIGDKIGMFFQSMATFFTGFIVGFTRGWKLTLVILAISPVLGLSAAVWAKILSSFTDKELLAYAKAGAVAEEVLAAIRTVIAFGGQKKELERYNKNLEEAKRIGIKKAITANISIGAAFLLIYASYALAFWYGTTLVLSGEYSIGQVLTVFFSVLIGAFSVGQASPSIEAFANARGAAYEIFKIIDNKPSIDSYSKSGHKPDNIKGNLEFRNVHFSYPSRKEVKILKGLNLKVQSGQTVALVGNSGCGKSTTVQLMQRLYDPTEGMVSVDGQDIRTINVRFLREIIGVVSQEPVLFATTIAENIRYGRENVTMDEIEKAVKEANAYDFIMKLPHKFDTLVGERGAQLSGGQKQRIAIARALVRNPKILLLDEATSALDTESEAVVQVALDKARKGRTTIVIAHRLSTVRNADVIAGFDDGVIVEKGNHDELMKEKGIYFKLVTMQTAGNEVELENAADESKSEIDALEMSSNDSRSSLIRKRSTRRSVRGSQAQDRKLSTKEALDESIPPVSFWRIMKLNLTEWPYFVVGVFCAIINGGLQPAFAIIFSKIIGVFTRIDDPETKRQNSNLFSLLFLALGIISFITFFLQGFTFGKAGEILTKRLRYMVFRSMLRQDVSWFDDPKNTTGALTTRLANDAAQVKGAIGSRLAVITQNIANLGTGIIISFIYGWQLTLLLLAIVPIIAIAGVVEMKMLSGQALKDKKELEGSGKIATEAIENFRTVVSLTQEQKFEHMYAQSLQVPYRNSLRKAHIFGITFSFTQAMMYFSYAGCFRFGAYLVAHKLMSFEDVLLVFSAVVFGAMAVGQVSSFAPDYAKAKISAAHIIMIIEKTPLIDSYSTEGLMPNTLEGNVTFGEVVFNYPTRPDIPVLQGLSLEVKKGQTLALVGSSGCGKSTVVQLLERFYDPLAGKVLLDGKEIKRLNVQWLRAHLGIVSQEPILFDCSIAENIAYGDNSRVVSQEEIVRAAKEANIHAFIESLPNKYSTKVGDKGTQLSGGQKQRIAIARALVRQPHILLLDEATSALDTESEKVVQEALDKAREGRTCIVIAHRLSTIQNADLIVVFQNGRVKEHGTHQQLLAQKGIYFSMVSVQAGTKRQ

| LogP [2] | Ratio [4] | Ratio [5] | pKa [8] | LogP ([2]; read-out: LogP) | SMILES | IC50 (L5178Y [7]) [µg/mL] | further results |
| --- | --- | --- | --- | --- | --- | --- | --- |
| 4.25 | 3.26 | 4.03 |  |  | Cc1ccc(/C=C2\CNC/C(=C\c3ccc(C)cc3)C2=O)cc1 |  | Ratio [1]: 1; Ratio [3]: 1.24; Ratio [6]: 2.42 |
|  |  |  |  |  | COc1ccc(CCN(C)CCC[C@](C#N)(c2ccc(OC)c(OC)c2)C(C)C)cc1OC | 42 (≈ 92.4 µM) |  |
| 5.35 |  |  | 10.8 |  | CCN(CC)CCOc1ccc(C(=O)N2C/C(=C\c3ccccc3)C(=O)/C(=C/c3ccccc3)C2)cc1.Cl | 3.27 |  |
| 6.71 | 118 | 99.7 | 10.8 |  | CCN(CC)CCOc1ccc(C(=O)N2C/C(=C\c3ccc(Cl)cc3)C(=O)/C(=C/c3ccc(Cl)cc3)C2)cc1.Cl | 1.53 |  |
| 4.6 | 45.5 | 51.6 | 10.7 |  | CN(C)CCOc1ccc(C(=O)N2C/C(=C\c3ccccc3)C(=O)/C(=C/c3ccccc3)C2)cc1.Cl |  |  |
|  | 1.93 | 114 |  | 2.27 | CC[N+](C)(CC)CCOc1ccc(C(=O)N2C/C(=C\c3ccc(C)cc3)C(=O)/C(=C/c3ccc(C)cc3)C2)cc1.[I-] |  |  |
|  | 1.21 | 1.85 |  | 2.73 | CC[N+](C)(CC)CCOc1ccc(C(=O)N2C/C(=C\c3ccc(Cl)cc3)C(=O)/C(=C/c3ccc(Cl)cc3)C2)cc1.[I-] |  |  |
| 5.42 | 145 | 51.5 | 11.1 |  | Cl.O=C1/C(=C/c2ccc([N+](=O)[O-])cc2)CN(C(=O)c2ccc(OCCN3CCCCC3)cc2)C/C1=C\c1ccc([N+](=O)[O-])cc1 | 2.15 |  |
|  |  |  | 8.5 | 5.34 | Cc1ccc(/C=C2\CN(C(=O)c3ccc(OCCN4CCOCC4)cc3)C/C(=C\c3ccc(C)cc3)C2=O)cc1.Cl |  |  |
|  | 1.03 | 1.22 |  | 1.3 | CC[N+](C)(CC)CCOc1ccc(C(=O)N2C/C(=C\c3ccc([N+](=O)[O-])cc3)C(=O)/C(=C/c3ccc([N+](=O)[O-])cc3)C2)cc1.[I-] |  |  |
|  |  |  | 10.7 | 4.52 | CN(C)CCOc1ccc(C(=O)N2C/C(=C\c3ccc([N+](=O)[O-])cc3)C(=O)/C(=C/c3ccc([N+](=O)[O-])cc3)C2)cc1.Cl |  |  |
| 6.86 | 157 | 133 | 11.1 |  | Cl.O=C1/C(=C/c2ccc(Cl)cc2)CN(C(=O)c2ccc(OCCN3CCCCC3)cc2)C/C1=C\c1ccc(Cl)cc1 | 4.17 |  |
| 5.95 |  |  | 10.7 |  | CN(C)CCOc1ccc(C(=O)N2C/C(=C\c3ccc(Cl)cc3)C(=O)/C(=C/c3ccc(Cl)cc3)C2)cc1.Cl |  |  |
|  |  |  | 8.5 | 4.64 | Cl.O=C1/C(=C/c2ccccc2)CN(C(=O)c2ccc(OCCN3CCOCC3)cc2)C/C1=C\c1ccccc1 |  |  |
| 6.4 | 179 | 146 | 11.1 |  | Cc1ccc(/C=C2\CN(C(=O)c3ccc(OCCN4CCCCC4)cc3)C/C(=C\c3ccc(C)cc3)C2=O)cc1.Cl | 2.83 | Ratio [1]: 7.35; Ratio [3]: 2.49; Ratio [6]: 10.8 |
| 3.38 | 1.58 | 2 |  |  | O=C1/C(=C/c2ccccc2)CNC/C1=C\c1ccccc1 |  |  |
| 4.71 | 1.25 | 0.91 |  |  | O=C1/C(=C/c2ccc(Cl)cc2)CNC/C1=C\c1ccc(Cl)cc1 |  |  |
|  |  |  | 8.5 | 4.36 | Cl.O=C1/C(=C/c2ccc([N+](=O)[O-])cc2)CN(C(=O)c2ccc(OCCN3CCOCC3)cc2)C/C1=C\c1ccc([N+](=O)[O-])cc1 |  |  |
| 5.5 |  |  | 10.7 |  | Cc1ccc(/C=C2\CN(C(=O)c3ccc(OCCN(C)C)cc3)C/C(=C\c3ccc(C)cc3)C2=O)cc1.Cl |  | Activity (L5178Y [9]): Toxic |
|  | 76 | 6.88 | 8.5 | 5.8 | Cl.O=C1/C(=C/c2ccc(Cl)cc2)CN(C(=O)c2ccc(OCCN3CCOCC3)cc2)C/C1=C\c1ccc(Cl)cc1 |  |  |
| 6.25 | 106 | 66.6 | 10.8 |  | CCN(CC)CCOc1ccc(C(=O)N2C/C(=C\c3ccc(C)cc3)C(=O)/C(=C/c3ccc(C)cc3)C2)cc1.Cl | 1.56 |  |
| 5.51 |  |  | 11.1 |  | Cl.O=C1/C(=C/c2ccccc2)CN(C(=O)c2ccc(OCCN3CCCCC3)cc2)C/C1=C\c1ccccc1 | 3.28 |  |
|  | 1.37 | 1.05 |  | 1.37 | CC[N+](C)(CC)CCOc1ccc(C(=O)N2C/C(=C\c3ccccc3)C(=O)/C(=C/c3ccccc3)C2)cc1.[I-] |  |  |

| SMILES | LogP [2] | Ratio [4] | Ratio [5] | pKa [8] | LogP ([2]; read-out: LogP) | IC50 (L5178Y [7]) [µg/mL] | further results |
| --- | --- | --- | --- | --- | --- | --- | --- |
| CCN(CC)CCOc1ccc(C(=O)N2C/C(=C\c3ccc([N+](=O)[O-])cc3)C(=O)/C(=C/c3ccc([N+](=O)[O-])cc3)C2)cc1.Cl | 5.27 | 77.5 | 14.1 | 10.8 |  |  |  |
| O=C1/C(=C/c2ccc([N+](=O)[O-])cc2)CNC/C1=C\c1ccc([N+](=O)[O-])cc1 | 3.27 |  |  |  |  |  |  |
